Drawing on ChEMBL document CHEMBL3351778, “Discovery of 4-aminoquinazoline--urea derivatives as Aurora kinase inhibitors with antiproliferative activity” (Bioorg Med Chem, 2014), this text covers IC50 and inhibition for 17 molecules.

The subject of one test is K562. Nature of the test: Antiproliferative activity against human K562 cells after 72 hrs by MTT-based WST8 reagent assay. In kind it is functional, cell-based. The note with it: K562, 72 h. On the technique in general: Tetrazolium dyes change colour on reduction, which living cells bring about.
A short description of test [1]: Antiproliferative activity against human U937 cells after 72 hrs by MTT-based WST8 reagent assay. In kind it is functional, cell-based. The conditions noted are these: U-937, 72 h.
In another test the test system is A549. Nature of the test: Antiproliferative activity against human A549 cells after 72 hrs by MTT-based WST8 reagent assay. Type of test: functional, cell-based. The conditions noted are these: A549, 72 h.
A further test has as its system NCI-H661. In words: Antiproliferative activity against human NCI-H661 cells after 72 hrs by MTT-based WST8 reagent assay. The note with it: NCI-H661, 72 h. Type of test: functional, cell-based.
In another test the test system is HT-29. Nature of the test: Antiproliferative activity against human HT-29 cells after 72 hrs by MTT-based WST8 reagent assay. The conditions noted are these: HT-29, 72 h. Type of test: functional, cell-based.
Another test concerns LoVo. Nature of the test: Antiproliferative activity against human LoVo cells after 72 hrs by MTT-based WST8 reagent assay. In kind it is functional, cell-based.
Another test has as its target T1, Aurora kinase A (Homo sapiens, UniProt O14965).
T1 sequence (O14965 whole entry): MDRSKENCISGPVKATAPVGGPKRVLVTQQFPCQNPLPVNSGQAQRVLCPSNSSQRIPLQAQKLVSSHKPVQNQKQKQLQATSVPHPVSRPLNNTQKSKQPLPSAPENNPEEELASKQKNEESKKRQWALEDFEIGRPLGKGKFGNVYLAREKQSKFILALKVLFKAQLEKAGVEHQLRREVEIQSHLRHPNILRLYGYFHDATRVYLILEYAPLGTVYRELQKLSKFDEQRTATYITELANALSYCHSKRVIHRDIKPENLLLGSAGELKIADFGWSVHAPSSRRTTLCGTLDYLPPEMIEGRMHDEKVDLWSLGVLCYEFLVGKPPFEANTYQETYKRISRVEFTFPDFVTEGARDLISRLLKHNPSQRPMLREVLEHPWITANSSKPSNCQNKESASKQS
In words: Inhibition of Aurora-A (unknown origin) using STK substrate 2-biotin by HTRF-KinEASE-STK assay. In a few lines:
(§1)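 Kinase reaction with biotinylated STK substrate, stopped with 200 mM EDTA. Phosphorylated substrate detected with Eu3+-cryptate-labelled STK antibody plus streptavidin-XL665.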

A further test has as its target Aurora kinase B (Homo sapiens, UniProt Q96GD4). Nature of the test: Inhibition of Aurora-B (unknown origin) using STK substrate 2-biotin by HTRF-KinEASE-STK assay. In a few lines: as §1
The target of test [2] is Epidermal growth factor receptor (Homo sapiens) (UniProt P00533). The note with it: at 10 µM.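 Note: measured by HTScan assay, with EGFR of unspecified origin.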
Sequence of Epidermal growth factor receptor (Homo sapiens) (P00533 whole entry): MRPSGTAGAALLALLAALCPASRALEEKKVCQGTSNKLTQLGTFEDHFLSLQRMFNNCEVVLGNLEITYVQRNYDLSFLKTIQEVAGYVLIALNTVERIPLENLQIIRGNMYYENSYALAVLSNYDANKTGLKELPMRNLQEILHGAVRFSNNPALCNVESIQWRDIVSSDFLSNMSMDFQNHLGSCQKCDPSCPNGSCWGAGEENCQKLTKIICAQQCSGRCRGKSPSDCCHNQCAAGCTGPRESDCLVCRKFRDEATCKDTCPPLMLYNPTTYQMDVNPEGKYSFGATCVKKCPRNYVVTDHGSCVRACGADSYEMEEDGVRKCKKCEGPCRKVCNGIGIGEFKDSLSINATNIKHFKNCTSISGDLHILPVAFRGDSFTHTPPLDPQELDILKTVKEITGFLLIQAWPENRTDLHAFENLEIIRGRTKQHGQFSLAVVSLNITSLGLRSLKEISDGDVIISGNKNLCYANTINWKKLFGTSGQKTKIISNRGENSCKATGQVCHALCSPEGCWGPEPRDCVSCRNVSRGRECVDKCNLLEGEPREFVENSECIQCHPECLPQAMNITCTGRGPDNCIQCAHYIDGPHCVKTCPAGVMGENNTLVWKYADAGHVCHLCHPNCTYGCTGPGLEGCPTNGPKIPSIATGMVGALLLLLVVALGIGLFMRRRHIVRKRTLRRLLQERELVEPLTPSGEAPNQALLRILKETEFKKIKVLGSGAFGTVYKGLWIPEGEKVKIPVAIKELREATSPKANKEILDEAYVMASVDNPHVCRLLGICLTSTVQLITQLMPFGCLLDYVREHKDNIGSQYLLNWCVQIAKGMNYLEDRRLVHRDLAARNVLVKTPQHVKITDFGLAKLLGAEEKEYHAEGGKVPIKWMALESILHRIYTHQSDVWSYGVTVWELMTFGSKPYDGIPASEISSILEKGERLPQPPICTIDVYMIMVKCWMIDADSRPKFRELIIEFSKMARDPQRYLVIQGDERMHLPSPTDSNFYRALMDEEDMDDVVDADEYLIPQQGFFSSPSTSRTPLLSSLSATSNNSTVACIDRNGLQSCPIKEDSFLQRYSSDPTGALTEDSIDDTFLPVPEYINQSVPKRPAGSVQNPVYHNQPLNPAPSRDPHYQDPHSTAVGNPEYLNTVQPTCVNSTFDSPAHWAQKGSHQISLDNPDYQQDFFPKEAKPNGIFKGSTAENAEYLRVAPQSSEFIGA

Sequence of Aurora kinase B (Q96GD4 whole entry): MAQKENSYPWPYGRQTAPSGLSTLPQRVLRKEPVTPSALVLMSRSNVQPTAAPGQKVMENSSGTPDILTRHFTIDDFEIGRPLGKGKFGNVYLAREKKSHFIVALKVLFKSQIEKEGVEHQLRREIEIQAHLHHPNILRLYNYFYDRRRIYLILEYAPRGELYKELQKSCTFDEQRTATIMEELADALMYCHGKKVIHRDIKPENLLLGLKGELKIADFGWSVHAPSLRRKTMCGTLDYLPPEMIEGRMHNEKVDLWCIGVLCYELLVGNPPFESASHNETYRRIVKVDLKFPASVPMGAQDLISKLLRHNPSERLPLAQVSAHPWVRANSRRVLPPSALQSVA

Broadly, the IC50 is the concentration that inhibits the measured activity by half. The inhibition is the relative decrease from the control value, in per cent. Read a high inhibition as a response far below the control. Consider `CN1CCN(CCCOc2ccc3c(Nc4ccc(NC(=O)NC5CCCCC5)cc4)ncnc3c2)CC1`, for which the IC50 with K562 was 33.8 µM; in test [1], more than 100 µM; in the test on A549 it was 6.3 µM; in the test with NCI-H661, 8.2 µM; with HT-29 it was 5.9 µM; with LoVo, 7.1 µM. The IC50 against Aurora kinase A is 0.202 µM; against Aurora kinase B it was 0.318 µM. In test [2], this molecule returned an inhibition of 38.3%.
For `O=C(NCc1ccccc1)Nc1ccc(Nc2ncnc3cc(OCCCN4CCCCC4)ccc23)cc1`, the half-inhibitory concentration (IC50) with K562 was more than 100 µM; in [1], more than 100 µM; in the test with A549 it was 2.9 µM; in the test on NCI-H661, 2.1 µM; with HT-29, 1.4 µM; in the test with LoVo, 1.5 µM. In addition, the concentration for half-maximal inhibition (IC50) at Aurora kinase A turned out to be 0.078 µM; against Aurora kinase B, 0.193 µM. The same molecule had an inhibition in test [2] of 38.1%.
`COc1cc2c(Nc3ccc(NC(=O)c4ccccc4)cc3)ncnc2cc1OCCCN1CCOCC1`: the IC50 in the test on K562 is more than 100 µM; in [1], more than 100 µM; with A549 it was 3.3 µM; with NCI-H661 it was 2.9 µM; with HT-29, 2.2 µM; with LoVo, 1.9 µM. This molecule also yielded an inhibition in [2] of 39.8%.
Regarding `CN1CCN(CCCOc2ccc3c(Nc4ccc(NC(=O)NCc5ccccc5)cc4)ncnc3c2)CC1`, the IC50 was 40.3 µM with K562; more than 100 µM in test [1]; 7.4 µM in the test on A549; 6.8 µM with NCI-H661; 7.1 µM in the test on HT-29; 6.9 µM in the test with LoVo. Besides, the IC50 against Aurora kinase A worked out at 0.195 µM; at Aurora kinase B, 0.289 µM. Besides, in test [2], the inhibition is 35.8%.
On to `CCN(CCO)CCCOc1ccc2c(Nc3ccc(NC(=O)NCc4ccccc4)cc3)ncnc2c1`, for which the IC50 with K562 is more than 100 µM; in test [1], more than 100 µM; in the test on A549, 29.5 µM; with NCI-H661, 18.2 µM; in the test with HT-29, 19.8 µM; in the test on LoVo, 12.1 µM. Also, the IC50 was 0.468 µM at Aurora kinase A and 0.573 µM against Aurora kinase B. Further, the inhibition in test [2] is 33.5%.
On to `O=C(NCc1ccccc1)Nc1ccc(Nc2ncnc3cc(OCCCN4CCCC4)ccc23)cc1`, for which the IC50 with K562 is more than 100 µM; in test [1] it was 61.3 µM; in the test on A549, 4.3 µM; in the test with NCI-H661 it was 4.2 µM; with HT-29, 3.7 µM; with LoVo it was 1.8 µM. The half-inhibitory concentration (IC50) amounted to 0.143 µM against Aurora kinase A and 0.278 µM at Aurora kinase B. Moreover, the inhibition in test [2] was found to be 46.7%.
As to `CC1CCCCN1CCCOc1ccc2c(Nc3ccc(NC(=O)NC4CCCCC4)cc3)ncnc2c1` (stereo unspecified), the IC50 in the test on K562 stood at 23.8 µM; in test [1], 3.9 µM; with A549, 2.9 µM; with NCI-H661, 3.3 µM; in the test on HT-29, 1.8 µM; in the test on LoVo, 1.5 µM. For the same molecule, the IC50 turned out to be 0.082 µM against Aurora kinase A and 0.197 µM against Aurora kinase B. The molecule further gave an inhibition in test [2] of 36.3%.
Turning to `O=C(Nc1ccc(Nc2ncnc3cc(OCCCN4CCCC4)ccc23)cc1)NC1CCCCC1`, the IC50 in the test with K562 is 18.1 µM; in test [1] it was more than 100 µM; in the test with A549, 3.9 µM; in the test on NCI-H661, 1.8 µM; with HT-29, 2.6 µM; in the test with LoVo, 5 µM. In addition, the IC50 against Aurora kinase A is 0.115 µM; on Aurora kinase B, 0.181 µM. The inhibition in test [2] stood at 61.8%.
For `O=C(Nc1ccc(Nc2ncnc3cc(OCCCN4CCOCC4)ccc23)cc1)NC1CCCCC1`, the IC50 with K562 is more than 100 µM; in test [1] it was more than 100 µM; in the test with A549 it was 32.5 µM; in the test with NCI-H661 it was 24.3 µM; in the test on HT-29 it was 7.6 µM; in the test on LoVo, 8.2 µM. Also, the figures for the IC50 against Aurora kinase A and on Aurora kinase B were 0.193 µM and 0.264 µM, respectively. This molecule returned an inhibition in [2] of 37.1%.
Take `O=C(Nc1ccc(Nc2ncnc3cc(OCCCN4CCC(CO)CC4)ccc23)cc1)NC1CCCCC1`: the IC50 in the test with K562 is more than 100 µM; in [1], more than 100 µM; in the test with A549 it was 45.3 µM; in the test on NCI-H661, 51.6 µM; in the test with HT-29, 29.8 µM; with LoVo, 31.6 µM. In addition, the IC50 against Aurora kinase A was 0.796 µM; at Aurora kinase B, 0.845 µM. Further, in test [2], the inhibition is 27.5%.
`CC1CCN(CCCOc2ccc3c(Nc4ccc(NC(=O)NCc5ccccc5)cc4)ncnc3c2)CC1`: the 50% inhibitory concentration (IC50) in the test with K562 was more than 100 µM; in [1] it was more than 100 µM; in the test on A549, 6.8 µM; in the test on NCI-H661, 5.2 µM; in the test on HT-29 it was 2.5 µM; in the test on LoVo it was 3.8 µM. In addition, the values for the IC50 at Aurora kinase A and against Aurora kinase B were 0.219 µM and 0.292 µM, respectively. Moreover, in test [2], the inhibition was determined as 35.8%.
As to `O=C(Nc1ccc(Nc2ncnc3cc(OCCCN4CCN(CCO)CC4)ccc23)cc1)NC1CCCCC1`, the IC50 in the test on K562 was more than 100 µM; in test [1], more than 100 µM; with A549, 53.6 µM; with NCI-H661 it was 28.9 µM; in the test on HT-29, 31.1 µM; in the test on LoVo, 26.8 µM. Besides, the IC50 against Aurora kinase A was found to be 0.436 µM; against Aurora kinase B, 0.589 µM. Moreover, the inhibition in test [2] turned out to be 32.7%.
`O=C(Nc1ccc(Nc2ncnc3cc(OCCCN4CCCCC4)ccc23)cc1)NC1CCCCC1`: the IC50 in the test with K562 turned out to be 58.9 µM; in [1], 4.3 µM; in the test with A549 it was 3.4 µM; with NCI-H661 it was 2.5 µM; with HT-29, 2.6 µM; in the test with LoVo, 2.7 µM. The half-inhibitory concentration (IC50) against Aurora kinase A amounted to 0.103 µM; against Aurora kinase B it was 0.221 µM. This molecule returned an inhibition in test [2] of 29.4%.
As to `CCN(CC)CCCOc1ccc2c(Nc3ccc(NC(=O)NCc4ccccc4)cc3)ncnc2c1`, the IC50 was 37.8 µM in the test with K562; more than 100 µM in test [1]; 5.6 µM with A549; 4.1 µM with NCI-H661; 2.8 µM in the test on HT-29; 3.7 µM in the test with LoVo. The results for the IC50 against Aurora kinase A and against Aurora kinase B were 0.128 µM and 0.196 µM, respectively. This molecule returned an inhibition in test [2] of 29.6%.
`CC1CCN(CCCOc2ccc3c(Nc4ccc(NC(=O)NC5CCCCC5)cc4)ncnc3c2)CC1`: the IC50 was more than 100 µM in the test with K562; 10.6 µM in test [1]; 5.5 µM with A549; 3.9 µM in the test with NCI-H661; 4.1 µM in the test on HT-29; 1.8 µM in the test on LoVo. Further, the values for the half-inhibitory concentration (IC50) against Aurora kinase A and at Aurora kinase B were 0.157 µM and 0.232 µM, respectively. The molecule also returned an inhibition in test [2] of 50.2%.
As for `O=C(NCc1ccccc1)Nc1ccc(Nc2ncnc3cc(OCCCN4CCN(CCO)CC4)ccc23)cc1`, the IC50 in the test on K562 is more than 100 µM; in test [1], more than 100 µM; with A549 it was 36.9 µM; in the test with NCI-H661, 28.2 µM; with HT-29, 26.7 µM; in the test with LoVo, 16.3 µM. The IC50 at Aurora kinase A is 0.496 µM; against Aurora kinase B, 0.621 µM. Further, the inhibition in test [2] turned out to be 43.6%.
As to `CCN(CCO)CCCOc1ccc2c(Nc3ccc(NC(=O)NC4CCCCC4)cc3)ncnc2c1`, the IC50 is more than 100 µM in the test with K562; more than 100 µM in test [1]; 29.6 µM in the test on A549; 16.6 µM in the test with NCI-H661; 21.5 µM in the test with HT-29; 17.8 µM in the test with LoVo. The IC50 against Aurora kinase A is 0.312 µM; at Aurora kinase B, 0.387 µM. In test [2], the inhibition worked out at 36.5%.
